# Experimental data from ChEMBL document CHEMBL1921722, “In vitro and in vivo evaluation of select kahalalide F analogs with antitumor and antifungal activities” (Bioorg Med Chem, 2011).
# Experiments:
# NCI-H23 = test: Cytotoxicity against human NCI-H23 cells assessed as cell growth at 8 uM by sulforhodamine B assay relative to control; assay type: functional; conditions: read-out: Activity
# SK-MEL-2 = test: Cytotoxicity against human SK-MEL-2 cells assessed as cell growth at 800 nM by sulforhodamine B assay relative to control; assay type: functional; conditions: read-out: Activity
# UACC-257 = test: Cytotoxicity against human UACC257 cells by sulforhodamine B assay; assay type: functional
# Procedure, shortened: (§1)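 NCI Developmental Therapeutics Program 60-cell-line human tumor panel screen, run at NCI. A single-concentration pre-screen was followed by a five-concentration dose-response in 10-fold steps. GI50 is the concentration that reduces growth of treated cells to half that of untreated control cells. TGI is the concentration that completely halts growth.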
# T47D [1] = test: Cytotoxicity against human T47D cells assessed as cell growth at 80 uM by sulforhodamine B assay relative to control; assay type: functional; conditions: read-out: Activity
# A498 [2] = test: Cytotoxicity against human A498 cells assessed as cell growth at 8 uM by sulforhodamine B assay relative to control; assay type: functional; conditions: read-out: Activity
# Procedure, shortened: (§2)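 Run at NCI in the DTP 60-cell-line human tumor panel by standard procedure. Compounds were first screened at a single concentration, then tested at five tenfold-spaced concentrations. GI50 is the concentration reducing treated-cell growth to half that of untreated controls; TGI is the concentration completely halting growth.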
# Cryptococcus neoformans = test: Antimicrobial activity against Cryptococcus neoformans ATCC 90113 by CLSI method; assay type: functional, organism-based
# SR = test: Cytotoxicity against human SR cells assessed as cell growth at 800 nM by sulforhodamine B assay relative to control; assay type: functional; conditions: read-out: Activity
# A498 [3] = test: Cytotoxicity against human A498 cells assessed as cell growth at 80 nM by sulforhodamine B assay relative to control; assay type: functional; conditions: read-out: Activity; procedure, shortened: as §2
# SNB-19 = test: Cytotoxicity against human SNB19 cells assessed as cell growth at 8 uM by sulforhodamine B assay relative to control; assay type: functional; conditions: read-out: Activity
# SF-539 = test: Cytotoxicity against human SF539 cells assessed as cell growth at 8 nM by sulforhodamine B assay relative to control; assay type: functional; conditions: read-out: Activity
# HCC 2998 = test: Cytotoxicity against human HCC2998 cells by sulforhodamine B assay; assay type: functional
# Procedure, shortened: (§3)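 Run by the NCI Developmental Therapeutics Program on its 60-line human tumour cell panel using the standard procedure. Compounds went through a single-concentration prescreen first, and those active by NCI criteria went on to a five-concentration growth-inhibition test. GI50 is the concentration that cuts growth of treated cells to half that of untreated control cells.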
# SW-620 = test: Cytotoxicity against human SW620 cells assessed as cell growth at 8 uM by sulforhodamine B assay relative to control; assay type: functional; conditions: read-out: Activity
# K562 = test: Cytotoxicity against human K562 cells assessed as cell growth at 8 nM by sulforhodamine B assay relative to control; assay type: functional; conditions: read-out: Activity
# M14 = test: Cytotoxicity against human M14 cells assessed as cell growth at 800 nM by sulforhodamine B assay relative to control; assay type: functional; conditions: read-out: Activity
# MOLT-4 = test: Cytotoxicity against human MOLT4 cells by sulforhodamine B assay; assay type: functional; procedure, shortened: as §1
# HT-29 = test: Cytotoxicity against human HT-29 cells by sulforhodamine B assay; assay type: functional; procedure, shortened: as §3
# SK-MEL-28 [4] = test: Cytotoxicity against human SK-MEL-28 cells assessed as cell growth at 800 nM by sulforhodamine B assay relative to control; assay type: functional; conditions: read-out: Activity
# [5] = Acute toxicity in ip dosed athymic nude mouse assessed as mortality after 24 days; assay type: organism-based; conditions: in vivo
# Procedure, shortened: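 Female athymic nude mice, non-tumored; single IP injection, one mouse per dose level, 400, 200 and 100 mg/kg first, then 50, 25 and 12.5 mg/kg. Dose volume 0.1 ml/10 g body weight. Body weight and survival monitored; animals sacrificed on >20% weight loss or other significant toxicity.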
# KM12 = test: Cytotoxicity against human KM12 cells assessed as cell growth at 8 nM by sulforhodamine B assay relative to control; assay type: functional; conditions: read-out: Activity
# PC-3 [6] = test: Cytotoxicity against human PC3 cells assessed as cell growth at 80 uM by sulforhodamine B assay relative to control; assay type: functional; conditions: read-out: Activity
# SF-295 = test: Cytotoxicity against human SF295 cells assessed as cell growth at 80 nM by sulforhodamine B assay relative to control; assay type: functional; conditions: read-out: Activity
# MDA-MB-435 [7] = test: Cytotoxicity against human MDA-MB-435 cells by sulforhodamine B assay; assay type: functional; procedure, shortened: as §1
# PC-3 [8] = test: Cytotoxicity against human PC3 cells assessed as cell growth at 8 uM by sulforhodamine B assay relative to control; assay type: functional; conditions: read-out: Activity
# NCI-H322M [9] = test: Cytotoxicity against human NCI-H322M cells assessed as cell growth at 80 nM by sulforhodamine B assay relative to control; assay type: functional; conditions: read-out: Activity
# OVCAR-5 = test: Cytotoxicity against human OVCAR5 cells assessed as cell growth at 80 nM by sulforhodamine B assay relative to control; assay type: functional; conditions: read-out: Activity
# SK-MEL-28 [10] = test: Cytotoxicity against human SK-MEL-28 cells assessed as cell growth at 80 nM by sulforhodamine B assay relative to control; assay type: functional; conditions: read-out: Activity
# NCI-H322M [11] = test: Cytotoxicity against human NCI-H322M cells by sulforhodamine B assay; assay type: functional; procedure, shortened: as §1
# Hs-578T = test: Cytotoxicity against human Hs578T cells assessed as cell growth at 8 uM by sulforhodamine B assay relative to control; assay type: functional; conditions: read-out: Activity
# UACC-62 = test: Cytotoxicity against human UACC62 cells assessed as cell growth at 80 nM by sulforhodamine B assay relative to control; assay type: functional; conditions: read-out: Activity
# NCI-H226 = test: Cytotoxicity against human NCI-H226 cells assessed as cell growth at 80 nM by sulforhodamine B assay relative to control; assay type: functional; conditions: read-out: Activity
# LOX IMVI = test: Cytotoxicity against human LOXIMVI cells assessed as cell growth at 80 nM by sulforhodamine B assay relative to control; assay type: functional; conditions: read-out: Activity
# IGROV-1 = test: Cytotoxicity against human IGROV1 cells assessed as cell growth at 8 nM by sulforhodamine B assay relative to control; assay type: functional; conditions: read-out: Activity
# EKVX = test: Cytotoxicity against human EKVX cells assessed as cell growth at 800 nM by sulforhodamine B assay relative to control; assay type: functional; conditions: read-out: Activity
# MDA-MB-435 [12] = test: Cytotoxicity against human MDA-MB-435 cells assessed as cell growth at 800 nM by sulforhodamine B assay relative to control; assay type: functional; conditions: read-out: Activity
# NCI-H460 = test: Cytotoxicity against human NCI-H460 cells assessed as cell growth at 80 nM by sulforhodamine B assay relative to control; assay type: functional; conditions: read-out: Activity
# HL-60(TB) = test: Cytotoxicity against human HL-60(TB) cells assessed as cell growth at 80 uM by sulforhodamine B assay relative to control; assay type: functional; conditions: read-out: Activity
# T47D [13] = test: Cytotoxicity against human T47D cells assessed as cell growth at 8 uM by sulforhodamine B assay relative to control; assay type: functional; conditions: read-out: Activity
smiles,measurement,setting,value
C/C=C1\NC(=O)[C@H](Cc2ccccc2)NC(=O)[C@@H](C(C)C)NC(=O)[C@@H]([C@@H](C)CC)NC(=O)[C@H](NC(=O)[C@H](NC(=O)[C@H](CCCNCc2ccc(N3CCOCC3)cc2)NC(=O)[C@H]2CCCN2C(=O)[C@H](NC(=O)[C@@H](NC(=O)[C@@H](NC(=O)[C@H](NC(=O)CCCC(C)C)C(C)C)[C@@H](C)O)C(C)C)C(C)C)[C@@H](C)CC)[C@@H](C)OC(=O)[C@H](C(C)C)NC1=O,growth at 8 µM,NCI-H23,-63%
same,growth at 0.8 µM,SK-MEL-2,105%
same,GI50,UACC-257; read-out: GI50,1340 nM
same,TGI,UACC-257; read-out: TGI,2650 nM
same,GI50,UACC-257; read-out: pGI50 (converted),1350 nM
same,TGI,UACC-257; read-out: pTGI (converted),2630 nM
same,growth at 80 µM,T47D [1],-7%
same,growth at 8 µM,A498 [2],-51%
same,IC50,Cryptococcus neoformans,1730 nM
same,MFC,Cryptococcus neoformans,10 µM
same,MIC,Cryptococcus neoformans,5 µM
same,growth at 0.8 µM,SR,103%
same,growth at 0.08 µM,A498 [3],110%
same,growth at 8 µM,SNB-19,-70%
same,growth at 0.008 µM,SF-539,101%
same,LC50,HCC 2998,3310 nM
same,GI50,HCC 2998; read-out: GI50,250 nM
same,TGI,HCC 2998; read-out: TGI,877 nM
same,GI50,HCC 2998; read-out: pGI50 (converted),251 nM
same,TGI,HCC 2998; read-out: pTGI (converted),871 nM
same,growth at 8 µM,SW-620,-98%
same,growth at 0.008 µM,K562,103%
same,growth at 0.8 µM,M14,102%
same,GI50,MOLT-4,20400 nM
same,LC50,MOLT-4,> 75900 nM
same,TGI,MOLT-4; read-out: pTGI,> 75900 nM
same,GI50,HT-29; read-out: GI50,224 nM
same,GI50,HT-29; read-out: pGI50 (converted),224 nM
same,growth at 0.8 µM,SK-MEL-28 [4],98%
same,MTD at 576 h,[5],12.5 mg/kg
same,growth at 0.008 µM,KM12,106%
same,growth at 80 µM,PC-3 [6],-67%
same,growth at 0.08 µM,SF-295,99%
same,GI50,MDA-MB-435 [7],1290 nM
same,TGI,MDA-MB-435 [7]; read-out: pTGI (converted),2450 nM
same,growth at 8 µM,PC-3 [8],-91%
same,growth at 0.08 µM,NCI-H322M [9],92%
same,growth at 0.08 µM,OVCAR-5,93%
same,growth at 0.08 µM,SK-MEL-28 [10],99%
same,GI50,NCI-H322M [11]; read-out: GI50,133 nM
same,TGI,NCI-H322M [11]; read-out: TGI,264 nM
same,GI50,NCI-H322M [11]; read-out: pGI50 (converted),132 nM
same,TGI,NCI-H322M [11]; read-out: pTGI (converted),263 nM
same,growth at 8 µM,Hs-578T,-46%
same,growth at 0.08 µM,UACC-62,103%
same,growth at 0.08 µM,NCI-H226,107%
same,growth at 0.08 µM,LOX IMVI,100%
same,growth at 0.008 µM,IGROV-1,104%
same,growth at 0.8 µM,EKVX,53%
same,growth at 0.8 µM,MDA-MB-435 [12],94%
same,growth at 0.08 µM,NCI-H460,103%
same,growth at 80 µM,HL-60(TB),-24%
same,growth at 8 µM,T47D [13],-63%
